Measurements reported in ChEMBL document CHEMBL1141192 (J Med Chem, 2005).
In brackets after ≈: the same amount, converted by molar mass.

Legend:
[1] = Solubility in water at pH 7.4
Adenosine kinase = Adenosine kinase (Homo sapiens, UniProt P55263); assay: Inhibitory activity against recombinant human adenosine kinase
Rattus norvegicus = assay: Inhibition of the licking and biting response at 20 mg/kg, po in rat by formalin paw antinociceptive assay; assay type: functional; conditions: Sprague-Dawley
Outline: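 Screening: fasted male SD rats (105–115 g), three per compound, 20 mg/kg po in 0.1% MC 15 min before 2% formalin (50 μL s.c., right hindpaw). Licking/biting scored 5 s per 30 s; percent inhibition reported for 2nd phase (15–30 min); positive control 5 mg/kg po each run.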

Chain of Adenosine kinase (P55263 whole entry): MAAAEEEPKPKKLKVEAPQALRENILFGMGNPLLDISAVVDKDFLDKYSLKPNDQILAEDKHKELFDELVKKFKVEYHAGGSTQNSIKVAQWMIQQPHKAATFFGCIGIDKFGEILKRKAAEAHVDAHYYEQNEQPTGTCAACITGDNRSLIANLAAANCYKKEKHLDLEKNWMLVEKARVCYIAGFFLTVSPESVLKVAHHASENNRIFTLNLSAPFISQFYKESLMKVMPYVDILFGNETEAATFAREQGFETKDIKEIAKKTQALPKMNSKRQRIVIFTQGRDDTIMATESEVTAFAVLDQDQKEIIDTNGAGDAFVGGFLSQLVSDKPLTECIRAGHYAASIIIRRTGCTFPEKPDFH

Structure (SMILES)	solubility [1] [µg/mL]	IC50 (Adenosine kinase) [µM]	inhibition in vivo at 20 mg/kg (Rattus norvegicus) [%]
C[C@H]1O[C@@H](n2cc(-c3ccccc3)c3c(Nc4ccccc4)ncnc32)[C@H](O)[C@@H]1O	< 0.05		
CC(C)CNc1ncnc2c1c(-c1ccccc1)cn2[C@@H]1O[C@H](C)[C@@H](O)[C@H]1O	3 (≈ 7.84 µM)	0.14	
C[C@H]1O[C@@H](n2cc(-c3ccccc3)c3c(NCC(=O)NCCCO)ncnc32)[C@H](O)[C@@H]1O	650 (≈ 1470 µM)	0.016	4
C[C@H]1O[C@@H](n2cc(-c3ccccc3)c3c(NCC(N)=O)ncnc32)[C@H](O)[C@@H]1O	750 (≈ 1960 µM)	0.002	
O=C(CNc1ncnc2c1c(-c1ccccc1)nn2[C@@H]1O[C@H](CO)[C@@H](O)[C@H]1O)Nc1ccccc1	7 (≈ 14.7 µM)	0.0009	-10
O=C(CNc1ncnc2c1c(-c1ccccc1)cn2[C@@H]1O[C@H](CO)[C@@H](O)[C@H]1O)NC1CC1	76 (≈ 173 µM)	0.003	21
CCN(CC)CCNC(=O)CNc1ncnc2c1c(-c1ccccc1)cn2[C@@H]1O[C@H](C)[C@@H](O)[C@H]1O	> 1000	0.21	11
CCCNc1ncnc2c1c(-c1ccccc1)cn2[C@@H]1O[C@H](C)[C@@H](O)[C@H]1O	16 (≈ 43.4 µM)	0.1	
CNC(=O)Nc1ncnc2c1c(-c1ccccc1)cn2[C@@H]1O[C@H](C)[C@@H](O)[C@H]1O	32 (≈ 83.5 µM)	0.027	
O=C(CNc1ncnc2c1c(-c1ccccc1)cn2COCCO)Nc1ccc(Cl)cc1	< 0.05	0.06	31
O=C(CNc1ncnc2c1c(-c1ccccc1)cn2[C@@H]1OC[C@@H](O)[C@H]1O)Nc1ccccc1		0.0006	37
O=C(CNc1ncnc2c1c(-c1ccccc1)cn2[C@@H]1OC[C@@H](O)[C@H]1O)NC1CC1	280 (≈ 684 µM)	0.02	17
CCCNC(=O)CNc1ncnc2c1c(-c1ccccc1)cn2[C@@H]1O[C@H](C)[C@@H](O)[C@H]1O	38 (≈ 89.3 µM)	0.007	41
C[C@H]1O[C@@H](n2cc(I)c3c(NCC(=O)NC4CC4)ncnc32)[C@H](O)[C@@H]1O	5 (≈ 10.6 µM)	0.88	
C[C@H](Nc1ncnc2c1c(-c1ccccc1)cn2[C@@H]1O[C@H](C)[C@@H](O)[C@H]1O)C(=O)NC1CC1	480 (≈ 1100 µM)	0.53	
O=C(CNc1ncnc2c1c(-c1ccccc1)nn2[C@@H]1O[C@H](CO)[C@@H](O)[C@H]1O)NC1CC1	370 (≈ 840 µM)	0.01	6
COCCCNC(=O)CNc1ncnc2c1c(-c1ccccc1)cn2[C@@H]1O[C@H](C)[C@@H](O)[C@H]1O		0.002	24
C[C@H]1O[C@@H](n2cc(-c3ccccc3)c3c(NCC4CC4)ncnc32)[C@H](O)[C@@H]1O	0.1 (≈ 0.263 µM)	0.045	
CNC(=O)CNc1ncnc2c1c(-c1ccccc1)cn2[C@@H]1O[C@H](C)[C@@H](O)[C@H]1O	240 (≈ 604 µM)	0.0008	35
C[C@H]1O[C@@H](n2cc(-c3ccccc3)c3c(NC/C(S)=N\C4CC4)ncnc32)[C@H](O)[C@@H]1O	8 (≈ 18.2 µM)	0.0005	22
C[C@H]1O[C@@H](n2cc(-c3ccccc3)c3c(NCC(=O)Nc4ccc(Cl)cc4)ncnc32)[C@H](O)[C@@H]1O	< 0.05	0.0002	62

Structure (SMILES)	solubility [1] [µg/mL]	IC50 (Adenosine kinase) [µM]	inhibition in vivo at 20 mg/kg (Rattus norvegicus) [%]
C[C@H]1O[C@@H](n2cc(-c3ccccc3)c3c(NCC(=O)NC4CCC4)ncnc32)[C@H](O)[C@@H]1O	44 (≈ 101 µM)	0.0013	60
CC(C)CNC(=O)CNc1ncnc2c1c(-c1ccccc1)cn2[C@@H]1O[C@H](C)[C@@H](O)[C@H]1O	7 (≈ 15.9 µM)	0.004	16
O=C(CNc1[nH]cnc2ncc(-c3ccccc3)c1-2)NC1CC1		> 10	
C[C@H]1O[C@@H](n2cc(-c3ccccc3)c3c(NCCC(N)=O)ncnc32)[C@H](O)[C@@H]1O		2.5	
COCCNC(=O)CNc1ncnc2c1c(-c1ccccc1)cn2[C@@H]1O[C@H](C)[C@@H](O)[C@H]1O	230 (≈ 521 µM)	0.038	44
C[C@H]1O[C@@H](n2cc(-c3ccccc3)c3c(NCC(=O)N(C)C4CC4)ncnc32)[C@H](O)[C@@H]1O	105 (≈ 240 µM)	0.46	
C[C@H]1O[C@@H](n2cc(-c3ccccc3)c3c(NC(=O)C(=O)NC4CC4)ncnc32)[C@H](O)[C@@H]1O	17 (≈ 38.9 µM)	0.0013	17
C[C@H]1O[C@@H](n2cc(-c3ccccc3)c3c(NC4CC4)ncnc32)[C@H](O)[C@@H]1O	36 (≈ 98.2 µM)	0.38	
C[C@H]1O[C@@H](n2cc(-c3ccccc3)c3c(NCC(=O)NCC4CC4)ncnc32)[C@H](O)[C@@H]1O	12 (≈ 27.4 µM)	0.006	42
CCNC(=O)CNc1ncnc2c1c(-c1ccccc1)cn2[C@@H]1O[C@H](C)[C@@H](O)[C@H]1O	140 (≈ 340 µM)	0.04	52
C[C@H]1O[C@@H](n2cc(-c3ccccc3)c3c(NCC(=O)NCCN(C)C)ncnc32)[C@H](O)[C@@H]1O	> 1000	0.3	
C[C@@H](Nc1ncnc2c1c(-c1ccccc1)cn2[C@@H]1O[C@H](C)[C@@H](O)[C@H]1O)C(=O)NC1CC1		2.5	
C[C@H]1O[C@@H](n2cc(-c3ccccc3)c3c(NCC(=O)NCCCN(C)C)ncnc32)[C@H](O)[C@@H]1O	> 1000	0.145	22
O=C(CNc1ncnc2c1c(-c1ccccc1)cn2COCCO)NC1CC1	270 (≈ 708 µM)	1.7	
CC(C)NC(=O)CNc1ncnc2c1c(-c1ccccc1)cn2[C@@H]1O[C@H](C)[C@@H](O)[C@H]1O	26 (≈ 61.1 µM)	0.025	74
C[C@H]1O[C@@H](n2cc(-c3ccccc3)c3c(NCC(=O)Nc4ccccc4)ncnc32)[C@H](O)[C@@H]1O	< 0.05	0.0005	62
CCCOC(=O)Nc1ncnc2c1c(-c1ccccc1)cn2[C@@H]1O[C@H](C)[C@@H](O)[C@H]1O		0.004	
C[C@H]1O[C@@H](n2nc(-c3ccccc3)c3c(NCC(=O)NC4CC4)ncnc32)[C@H](O)[C@@H]1O	620 (≈ 1460 µM)	0.006	7
C[C@H]1O[C@@H](n2cc(-c3ccccc3)c3c(NCC(=O)NC4CCCC4)ncnc32)[C@H](O)[C@@H]1O	6 (≈ 13.3 µM)	0.001	16
CCONC(=O)CNc1ncnc2c1c(-c1ccccc1)cn2[C@@H]1O[C@H](C)[C@@H](O)[C@H]1O	535 (≈ 1250 µM)	0.005	0
C[C@H]1O[C@@H](n2cc(-c3ccccc3)c3c(Nc4ccc(F)cc4)ncnc32)[C@H](O)[C@@H]1O	< 0.05		
